{"source": "ChEMBL document CHEMBL4725492", "about": "“Dioxane-Linked Amide Derivatives as Novel Bacterial Topoisomerase Inhibitors against Gram-Positive Staphylococcus aureus” (ACS Med Chem Lett, 2020)", "key": {"Topoisomerase IV": {"molecular_target": "Topoisomerase IV (Staphylococcus aureus, UniProt P0C1S7+P0C1U9)", "experiment": "Inhibition of Staphylococcus aureus topoisomerase-4 assessed as reduction in decatenation of kinetoplast DNA agarose gel electrophoresis method", "assay_type": "protein-complex assay"}, "Staphylococcus aureus [1]": {"test_system": "Staphylococcus aureus", "experiment": "Antibacterial activity against Staphylococcus aureus ATCC 29213 by CLSI based agar dilution method", "assay_type": "functional"}, "[2]": {"molecular_target": "T1, DNA gyrase (Staphylococcus aureus) (UniProt P0A0K8+P20831)", "experiment": "Inhibition of Staphylococcus aureus DNA gyrase assessed as single-strand break using relaxed pBR322 as substrate by ethidium bromide-based gel electrophoresis", "assay_type": "protein-complex assay", "method_in_brief": "(§1)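 S. aureus gyrase-mediated DNA cleavage: compound was incubated with enzyme and DNA, and products were resolved on an ethidium-stained gel into negatively supercoiled, nicked (single-strand break) and linear (double-strand break) forms. Lane fluorescence was corrected for differential band emission. Percent of each form was calculated, and enzyme-only cleavage was subtracted. Concentrations spanned 0.1 nM–200 μM, with a 20 μM single-point screen. Results are mean ± SD or range.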"}, "Staphylococcus aureus [3]": {"test_system": "Staphylococcus aureus", "experiment": "Antibacterial activity against Staphylococcus aureus D83N by CLSI based agar dilution method", "assay_type": "functional"}, "[4]": {"experiment": "Growth inhibition of human K/VP.5 cells incubated for 48 hrs by sulforhodamine B assay", "assay_type": "functional"}, "Staphylococcus aureus [5]": {"test_system": "Staphylococcus aureus", "experiment": "Antibacterial activity against Staphylococcus aureus 3527 by CLSI based agar dilution method", "assay_type": "functional"}, "Staphylococcus aureus [6]": {"test_system": "Staphylococcus aureus", "experiment": "Antibacterial activity against Staphylococcus aureus USA300 by CLSI based agar dilution method", "assay_type": "functional"}, "[7]": {"molecular_target": "DNA topoisomerase 2-alpha (Homo sapiens, UniProt P11388)", "experiment": "Inhibition of human topoisomerase 2alpha relative to control", "method_in_brief": "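Human topoisomerase IIα decatenation activity was tested at a single concentration of 100 μM and reported as percent inhibition.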"}, "[8]": {"molecular_target": "Voltage-gated inwardly rectifying potassium channel KCNH2 (Homo sapiens, UniProt Q12809)", "experiment": "Inhibition of human ERG", "settings": "human"}, "DNA gyrase": {"molecular_target": "DNA gyrase (Staphylococcus aureus, UniProt P0A0K8+P20831)", "experiment": "Inhibition of Staphylococcus aureus DNA gyrase using relaxed pBR322 as substrate by gel electrophoresis", "assay_type": "protein-complex assay"}, "[9]": {"molecular_target": "T1, DNA gyrase (Staphylococcus aureus)", "experiment": "Inhibition of Staphylococcus aureus DNA gyrase assessed as double-strand break using relaxed pBR322 as substrate by ethidium bromide-based gel electrophoresis", "assay_type": "protein-complex assay", "settings": "dose microM 0.0001-20", "method_in_brief": "as §1"}, "K562": {"test_system": "K562", "experiment": "Growth inhibition of human K562 cells incubated for 48 hrs by sulforhodamine B assay", "assay_type": "functional"}}, "note": "pIC50: −log10 of the molar value.", "data": [{"smiles": "COc1ccc2nccc(CC[C@H]3OC[C@H](NC(=O)c4ccc5c(c4)NC(=O)CS5)CO3)c2c1", "values": [{"measurement": "pIC50", "setting": "Topoisomerase IV", "result": 6.15}, {"measurement": "MIC", "setting": "Staphylococcus aureus [1]", "result": 0.03, "unit": "µg/mL"}, {"measurement": "inhibition", "setting": "[2]", "result": "Dose-dependent effect"}, {"measurement": "MIC", "setting": "Staphylococcus aureus [3]", "result": "> 64", "unit": "µg/mL"}, {"measurement": "INH", "setting": "[4]", "result": ">200", "unit": "µM"}, {"measurement": "MIC", "setting": "Staphylococcus aureus [5]", "result": "≤ 0.125", "unit": "µg/mL"}, {"measurement": "MIC", "setting": "Staphylococcus aureus [6]", "result": "≤ 0.125", "unit": "µg/mL"}, {"measurement": "inhibition (INH)", "setting": "[7]", "result": 37, "unit": "%"}, {"measurement": "INH", "setting": "[8]", "result": "> 30", "unit": "µM"}, {"measurement": "pIC50", "setting": "DNA gyrase", "result": 6.89}, {"measurement": "inhibition", "setting": "[9]", "result": "Dose-dependent effect"}, {"measurement": "INH", "setting": "K562", "result": ">200", "unit": "µM"}]}]}
